Activity calls are given as the source filed them. No cut-off for these calls is given here.
Columns and labels:
[1] = tested on: L-lactate dehydrogenase, skeletal muscle M4 (Oryctolagus cuniculus); experiment: Ability to inhibit skeletal muscle LDH (LDH-M4); Inactive; conditions: Muscle tissue
[2] = biological target: T1, Malate dehydrogenase, cytoplasmic (Sus scrofa) (UniProt P11708); experiment: Ability to inhibit cytoplasmic malate dehydrogenase; Inactive
T1 sequence (whole entry): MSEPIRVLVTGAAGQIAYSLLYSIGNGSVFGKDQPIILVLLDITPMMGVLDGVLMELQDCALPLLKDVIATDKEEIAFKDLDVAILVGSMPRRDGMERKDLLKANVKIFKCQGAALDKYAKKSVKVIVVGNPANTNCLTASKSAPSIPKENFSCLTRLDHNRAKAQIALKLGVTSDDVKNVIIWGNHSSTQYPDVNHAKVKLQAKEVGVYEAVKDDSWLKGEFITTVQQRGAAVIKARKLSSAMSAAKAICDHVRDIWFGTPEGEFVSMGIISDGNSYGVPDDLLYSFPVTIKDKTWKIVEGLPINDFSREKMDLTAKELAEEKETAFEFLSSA
Outline: (§1)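 Pig heart enzyme (cytoplasmic or mitochondrial form), diluted in 0.05 M Tris pH 7.4 with 1% BSA to give 0.022–0.027 OD/min at 340 nm. Cuvette holds 0.05 M Tris pH 8.4, L-malate, NAD+ and Me2SO ± inhibitor. Equilibrated at 25 °C, then started with enzyme. Five inhibitor concentrations in triplicate; I50 from least-squares dose-response line.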

[3] = biological target: T2, Malate dehydrogenase, mitochondrial (Sus scrofa) (UniProt P00346); experiment: Ability to inhibit mitochondrial malate dehydrogenase; Inactive
T2 sequence (whole entry): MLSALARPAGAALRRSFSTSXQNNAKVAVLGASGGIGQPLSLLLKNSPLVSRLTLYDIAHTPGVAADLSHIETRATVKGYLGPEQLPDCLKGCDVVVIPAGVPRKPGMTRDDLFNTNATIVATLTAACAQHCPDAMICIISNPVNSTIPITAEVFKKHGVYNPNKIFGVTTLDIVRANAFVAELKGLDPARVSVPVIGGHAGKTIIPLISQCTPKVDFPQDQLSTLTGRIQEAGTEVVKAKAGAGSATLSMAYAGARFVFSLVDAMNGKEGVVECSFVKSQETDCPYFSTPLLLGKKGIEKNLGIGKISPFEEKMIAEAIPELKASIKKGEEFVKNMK
Outline: as §1

SMILES | pI50 [2] | pI50 [3] | pI50 [1]
O=C(O)c1cnc2cc(F)ccc2c1O |  |  | inactive
O=C(O)c1cnc2cc(OCCc3ccc(F)cc3)ccc2c1O | inactive |  | inactive
O=C(O)c1cnc2cc(OCc3ccc4ccccc4c3)ccc2c1O | inactive |  | inactive
O=C(O)c1cnc2cc(OCCc3ccc4ccccc4c3)ccc2c1O |  |  | inactive
O=C(O)c1cnc2cc(OCc3c(Cl)c(Cl)c(Cl)c(Cl)c3Cl)ccc2c1O | inactive |  | inactive
O=C(O)c1cnc2cc(OCCc3ccccc3)ccc2c1O |  |  | inactive
O=C(O)c1cnc2cc(OCc3cccc4ccccc34)ccc2c1O | inactive |  | inactive
O=C(O)c1cnc2cc(OCCOc3ccc(Br)cc3)ccc2c1O | inactive |  | inactive
O=C(O)c1cnc2cc(OCCc3ccc(Oc4ccccc4)cc3)ccc2c1O |  |  | inactive
O=C(O)c1cnc2cc(OCCOc3ccc(Oc4ccccc4)cc3)ccc2c1O |  |  | inactive
NC(=O)c1ccc2c(O)c(C(=O)O)cnc2c1 |  |  | inactive

More lines, main results first:

pI50 [2] | pI50 [3] | SMILES | pI50 [1]
inactive |  | O=C(O)c1cnc2cc(OCCOc3ccccc3)ccc2c1O | inactive
inactive | inactive | O=C(O)c1cnc2ccccc2c1O | inactive
inactive |  | O=C(O)c1cnc2cc(OCc3ccc(Br)cc3)ccc2c1O | inactive
inactive |  | O=C(O)c1cnc2cc(OCCOc3ccc4ccccc4c3)ccc2c1O | inactive
inactive |  | O=C(O)c1cnc2cc(OCCOc3ccc(F)cc3)ccc2c1O | inactive
inactive | inactive | COc1ccc2c(O)c(C(=O)O)cnc2c1 | inactive
inactive |  | O=C(O)c1cnc2cc(OCc3ccc(F)cc3)ccc2c1O | inactive
inactive |  | O=C(O)c1cnc2cc(OCc3ccc(Cl)c(Cl)c3)ccc2c1O | inactive
inactive |  | O=C(O)c1cnc2cc(OCc3ccccc3)ccc2c1O | inactive

Source: ChEMBL document CHEMBL1122163, “4-hydroxyquinoline-3-carboxylic acids as inhibitors of cell respiration. 2. Quantitative structure-activity relationship of dehydrogenase enzyme and Ehrlich ascites tumor cell inhibitions” (J Med Chem, 1982)
